This note sets out measurements from ChEMBL document CHEMBL2440093, “Discovery of 2-aryl-8-hydroxy (or methoxy)-isoquinolin-1(2H)-ones as novel EGFR inhibitor by scaffold hopping” (Bioorg Med Chem, 2013).

Assay [1] concerns A-431. Description: Antiproliferative activity against human A431 cells after 72 hrs by MTT assay. Format: functional, cell-based. Conditions: A-431, 72 h. Summed up: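 A431 cells seeded in 96-well plates and held 24 h at 37 °C before exposure, with cell numbers set so controls stay in exponential growth. Compounds at final 100.0, 10.0, 1.0 and 0.1 μM for 72 h. MTT (5 mg/ml in PBS) added for 4 h, formazan pelleted and dissolved in DMSO, OD 570 nm. Three experiments in triplicate; IC50 from inhibition ratios.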
Background: Formazan colour is commonly taken as a measure of viable cells.

The subject of assay [2] is A549. The experiment in a line: Antiproliferative activity against human A549 cells after 72 hrs by MTT assay. Format: functional, cell-based. Conditions: A549, 72 h.
The target in assay [3] is Epidermal growth factor receptor (Homo sapiens, UniProt P00533). The experiment in a line: Inhibition of EGFR in shed membrane vesicles of human A431 cells using poly-Glu-Tyr as substrate after 30 mins by ELISA. Format: cell membranes, A-431. (ELISA stands for enzyme-linked immunosorbent assay.)
Chain of Epidermal growth factor receptor (P00533 whole entry): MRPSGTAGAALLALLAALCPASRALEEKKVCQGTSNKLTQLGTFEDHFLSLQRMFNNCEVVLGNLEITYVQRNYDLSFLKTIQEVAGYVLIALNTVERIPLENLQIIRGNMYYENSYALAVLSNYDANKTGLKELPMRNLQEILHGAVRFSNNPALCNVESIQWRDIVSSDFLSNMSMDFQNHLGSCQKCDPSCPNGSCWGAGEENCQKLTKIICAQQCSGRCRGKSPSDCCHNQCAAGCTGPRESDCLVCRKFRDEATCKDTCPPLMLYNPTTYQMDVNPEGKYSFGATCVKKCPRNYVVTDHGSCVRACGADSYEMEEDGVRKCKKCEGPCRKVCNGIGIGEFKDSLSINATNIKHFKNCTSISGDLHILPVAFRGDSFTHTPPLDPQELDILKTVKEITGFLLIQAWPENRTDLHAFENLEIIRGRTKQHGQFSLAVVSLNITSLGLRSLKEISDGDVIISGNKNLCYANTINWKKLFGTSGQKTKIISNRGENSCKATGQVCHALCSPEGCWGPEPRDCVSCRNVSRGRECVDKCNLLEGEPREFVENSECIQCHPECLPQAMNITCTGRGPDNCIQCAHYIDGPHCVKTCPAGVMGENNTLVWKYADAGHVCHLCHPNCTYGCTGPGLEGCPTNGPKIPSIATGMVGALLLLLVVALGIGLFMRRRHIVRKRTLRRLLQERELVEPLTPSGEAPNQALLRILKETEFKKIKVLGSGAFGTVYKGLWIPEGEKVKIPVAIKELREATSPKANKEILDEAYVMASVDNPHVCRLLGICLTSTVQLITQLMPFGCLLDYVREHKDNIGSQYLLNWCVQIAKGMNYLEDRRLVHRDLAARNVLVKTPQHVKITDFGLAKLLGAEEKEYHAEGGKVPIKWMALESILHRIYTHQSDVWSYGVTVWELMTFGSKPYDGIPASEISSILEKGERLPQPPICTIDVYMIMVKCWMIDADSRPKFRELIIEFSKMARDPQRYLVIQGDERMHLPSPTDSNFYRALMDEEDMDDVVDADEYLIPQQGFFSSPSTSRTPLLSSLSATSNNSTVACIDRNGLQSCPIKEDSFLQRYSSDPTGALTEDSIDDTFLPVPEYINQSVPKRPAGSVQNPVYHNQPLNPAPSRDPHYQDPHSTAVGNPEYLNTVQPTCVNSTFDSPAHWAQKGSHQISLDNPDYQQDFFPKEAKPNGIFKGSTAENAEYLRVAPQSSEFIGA

As a reminder, the IC50 is the midpoint of a concentration-inhibition curve. A lower IC50 goes with greater potency in that assay. For the compound `COc1cc(OC)c2c(=O)n(-c3ccccc3)ccc2c1`, the half-maximal inhibitory concentration (IC50) in assay [1] amounted to 5.35 µM; in assay [2], 44.5 µM.
Regarding `C#Cc1cccc(-n2ccc3cc(OC)cc(OC)c3c2=O)c1`, the concentration for half-maximal inhibition (IC50) in assay [1] turned out to be 7.13 µM; in assay [3], 3.51 µM; in assay [2], 25.2 µM.
For `COc1cc(OC)c2c(=O)n(-c3ccc(F)c(Cl)c3)ccc2c1`, the IC50 in assay [1] came to 3.95 µM; in assay [3] it was 5.49 µM; in assay [2], 17.8 µM.
For the compound `COc1cc(OC)c2c(=O)n(-c3cccc(F)c3)ccc2c1`, the IC50 in assay [1] was found to be 4.17 µM; in assay [2] it was 15.2 µM.
`COc1cc(OC)c2c(=O)n(-c3ccc(F)c(F)c3)ccc2c1` displayed an IC50 in assay [1] of 3.79 µM.
As for `COc1cc(OC)c2c(=O)n(-c3cccc(C(F)(F)F)c3)ccc2c1`, the IC50 amounted to 14.8 µM in assay [1] and 23.3 µM in assay [2].
For the compound `COc1cc(OC)c2c(=O)n(-c3cccc(C(=O)N4CCCCC4)c3)ccc2c1`, the IC50 in assay [1] is 15.3 µM; in assay [3] it was 2.12 µM; in assay [2], 18.6 µM.
Consider `COc1cc(OC)c2c(=O)n(-c3cccc(C(N)=O)c3)ccc2c1`, for which the values for the IC50 in assay [1] and in assay [2] were 28.2 µM and 31.3 µM, respectively.
With `COc1cc(OC)c2c(=O)n(Cc3ccccc3)ccc2c1`, in assay [1], 3.88 µM corresponded to half-maximal inhibition (IC50).
In the case of `C#Cc1cccc(-n2ccc3cc(OC)cc(O)c3c2=O)c1`, the IC50 in assay [1] came out at 4.44 µM; in assay [3] it was 3.06 µM; in assay [2] it was 15.9 µM.
The compound `COc1cc(O)c2c(=O)n(-c3ccccc3)ccc2c1` had a half-inhibitory concentration (IC50) in assay [2] of 27.9 µM.
Turning to `COc1cc(O)c2c(=O)n(-c3cccc(C(=O)N4CCCCC4)c3)ccc2c1`, the values for the concentration for half-maximal inhibition (IC50) in assay [1], in assay [3] and in assay [2] were 2.25 µM, 1.38 µM and 14.2 µM, respectively.
As for `COc1cc(O)c2c(=O)n(-c3cccc(C(N)=O)c3)ccc2c1`, the results for the IC50 in assay [1] and in assay [2] were 15.2 µM and 24.8 µM, respectively.
`COc1cc(O)c2c(=O)n(Cc3ccccc3)ccc2c1` yielded an IC50 in assay [1] of 8.29 µM.
For `COc1cc2c(c(OC)c1)C(=O)N(c1cccc(C(=O)N3CCCCC3)c1)CC2`, the results for the 50% inhibitory concentration (IC50) in assay [1], in assay [3] and in assay [2] were 10.8 µM, 1.23 µM and 23.4 µM, respectively.
Regarding `COc1cc(O)c2c(c1)CCN(c1cccc(C(=O)N3CCCCC3)c1)C2=O`, the IC50 came to 5.32 µM in assay [1], 1.18 µM in assay [3] and 13.2 µM in assay [2].
Turning to `C=CC(=O)Nc1c(OC)cc(OC)c2c(=O)n(-c3cccc(C(=O)N4CCCCC4)c3)ccc12`, in assay [2], the IC50 is 14.7 µM.
Turning to `C=CC(=O)Nc1c(OC)cc(O)c2c(=O)n(-c3cccc(C(=O)N4CCCCC4)c3)ccc12`, the half-maximal inhibitory concentration (IC50) in assay [1] amounted to 5.3 µM; in assay [2], 14.7 µM.
Take `COc1cc(O)c2c(=O)n(-c3cccc(C(=O)N4CCCCC4)c3)ccc2c1NC(=O)Nc1ccc(C(=O)N2CCN(C)CC2)cc1`: the IC50 was 19.5 µM in assay [1] and above 100 µM in assay [2].
In the case of `COc1cc(O)c2c(=O)n(-c3cccc(C(=O)N4CCCCC4)c3)ccc2c1NC(=O)CCN1CCOCC1`, the results for the half-inhibitory concentration (IC50) in assay [1] and in assay [2] were 11.4 µM and 13.1 µM, respectively.
